Screens from PubChem.
C2C12 statin: suppressors of statin myotoxicity in C2C12 myotubes, primary screen, cell-based, single point, plate reader | AID 602340, 2012 | hit rate 0.78% among 330,000 | C2C12 myotubes + simvastatin, ATP luminescence, 48 h; scaled: DMSO 0, geranylgeraniol control 100 | rescue of ATP level, % at 7.49 µM;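 active = mean ATP rescue above about 67%, or every replicate alone reaching that limit, limit read from the data, passing the limit was not always enough; inconclusive = no clear call, values can overlap the other calls; inactive = mean under the limit and some replicate under it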;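 note: myotubes were challenged with 10 µM simvastatin during compound exposure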
E-sel inducer: E-selectin induction in HUVECs, primary screen, imaging, HUVEC, immunofluorescence imaging, single point | AID 686992, 2013 | activation, % at 7.58 µM | normalized: neutral wells 0, TNF-alpha wells 100 | P16581 | hit rate 0.37% among 260,000;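 active = mean E-selectin-positive cell signal at least 10% of the positive control, reached in at least 60% of replicates, without over 20% cell loss; inconclusive = no rule given, readout overlaps actives, possibly toxicity-flagged; inactive = the rest, including those meeting only one limit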
Target sequence (P16581 whole entry, looked up): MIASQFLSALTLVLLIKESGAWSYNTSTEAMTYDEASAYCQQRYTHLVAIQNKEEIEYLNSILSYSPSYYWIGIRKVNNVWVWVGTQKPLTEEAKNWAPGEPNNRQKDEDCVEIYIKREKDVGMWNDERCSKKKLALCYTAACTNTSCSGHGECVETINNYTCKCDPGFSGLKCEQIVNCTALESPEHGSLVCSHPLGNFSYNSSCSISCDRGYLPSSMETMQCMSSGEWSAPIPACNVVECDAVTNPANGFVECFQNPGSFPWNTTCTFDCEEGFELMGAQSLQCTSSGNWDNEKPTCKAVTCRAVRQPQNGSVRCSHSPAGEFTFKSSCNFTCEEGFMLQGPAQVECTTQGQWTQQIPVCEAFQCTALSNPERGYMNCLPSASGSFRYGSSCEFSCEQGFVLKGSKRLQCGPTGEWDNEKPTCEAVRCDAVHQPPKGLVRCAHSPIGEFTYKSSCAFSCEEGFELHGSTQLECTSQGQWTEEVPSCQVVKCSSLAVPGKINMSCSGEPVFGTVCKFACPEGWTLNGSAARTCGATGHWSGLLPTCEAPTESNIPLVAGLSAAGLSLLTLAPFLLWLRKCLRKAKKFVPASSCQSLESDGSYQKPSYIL
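System: HUVEC, human umbilical vein endothelial cells; quantity: 3,000 cells/well; buffer or medium: EGM-2 medium, gelatin-coated wells; dosing: single-point compound dose; detection: immunofluorescence imaging; evaluation: % PE-positive cells; benchmarks: TNF-alpha, DMSO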
DENV2 CPE: inhibitors of DENV2 cytopathic effect, primary screen, cell-based, plate reader, single concentration. hit rate 1.7% among 350,000. CPE inhibition, % at 9.99 µM. DENV2-infected cells, cytopathic effect rescue; in the data active = CPE inhibition above about 20%, passing the limit was not always enough; inconclusive = no clear call, values can overlap the other calls; tested in BHK-21 cells;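 note: 0% = median of neutral control wells and 100% = median of positive control wells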
* hit, by the source's call; ? = inconclusive; nt = no result shown. Compounds with a hit are over-represented: about 2.2% of the library has one in this group of screens.

SMILES	C2C12 statin	E-sel inducer	DENV2 CPE
O=C(Nc1cccc(F)c1)N1CC(=O)N2[C@H](CO)[C@@H](c3ccc(C#Cc4cccnc4)cc3)[C@@H]2C1	nt	0	-22
CCC(C(=O)OC)n1cnc2c(nnn2-c2ccc(C)cc2)c1=O (configuration not stated)	-8	nt	-11
C[C@H]1CN([C@@H](C)CO)C(=O)c2cccc(NC(=O)CCCCCC(=O)Nc3ccccc3N)c2O[C@@H]1CN(C)S(C)(=O)=O	nt	nt	-7
C[C@H]1CN([C@@H](C)CO)C(=O)c2cc(C#CC(C)(C)O)cnc2O[C@H]1CN(C)Cc1cncnc1	-11	0	33*
CCCNC(=O)C[C@@H]1CC[C@@H]2[C@H](COc3ccc(NC(=O)c4cccc(F)c4)cc3C(=O)N2C)O1	-2	0	0
COc1ccc(NC(=O)Nc2ccc3c(c2)OC[C@H](C)NC[C@@H](C)[C@H](OC)CN(C)C3=O)cc1	-2	0	-5
CC(C)CC#Cc1ccc2c(c1)O[C@@H](CN(C)S(C)(=O)=O)[C@@H](C)CN([C@@H](C)CO)S2(=O)=O	2	0	12
Nc1ccc(C(=O)C(=O)c2ccc(N)cc2)cc1	-9	nt	-6
CCOC(=O)N1CCN(c2c(N3CCN(c4cc(C)ccc4C)CC3)c(=O)c2=O)CC1	102*	1	-7
O=C(Nn1c(-c2ccncc2)nc2ccccc2c1=O)c1ccc(Br)cc1	nt	nt	-2
CCC(=O)Nc1ccc2c(c1)C(=O)N(C)C[C@H](OC)[C@H](C)CN[C@@H](C)CO2	-7	0	-5
COc1ccc(C2=Nn3c(nnc3-c3ccccc3Cl)SC2)cc1OCC1CC1	-34	0	32*
CO[C@@H]1CN(C)C(=O)c2cc(NC(=O)C3CCCC3)ccc2OC[C@H](C)N(C(C)=O)C[C@@H]1C	-10	0	nt
C[C@@H]1CN([C@@H](C)CO)C(=O)Cc2cc(NC(=O)CCCCCC(=O)Nc3ccccc3N)ccc2O[C@@H]1CN(C)Cc1ccc(C(F)(F)F)cc1	-17	0	96*
O=C(Nc1ccc(F)cc1)N1CCCCN2[C@H](CO)[C@@H](c3ccc(C4=CCCCC4)cc3)[C@H]2C1	nt	0	29*
COc1ccc2c3c([nH]c2c1)[C@H](CO)N(Cc1ccccn1)CC31CN(C(C)=O)C1	nt	0	47*
COc1ccc(S(=O)(=O)Nc2ccc3c(c2)C(=O)N([C@H](C)CO)C[C@@H](C)[C@H](CN(C)Cc2ccc4c(c2)OCO4)OCCCC[C@H](C)O3)cc1	-283	1	-5
COc1ccc(NC(=O)N(C)C[C@H]2Oc3ccc(NC(=O)Nc4cccc5ccccc45)cc3CC(=O)N([C@H](C)CO)C[C@@H]2C)cc1	44	1	0
C[C@@H]1CCCCO[C@@H](CN(C)Cc2ccc3c(c2)OCO3)[C@@H](C)CN([C@H](C)CO)C(=O)c2cc(NS(=O)(=O)c3cccs3)ccc2O1	nt	0	-2
O=C(NC(=S)NCCN1CCOCC1)c1ccccc1Cl	20	nt	nt
CC(OC(=O)c1ccccc1O)C(=O)Nc1ccc(Cl)cn1 (configuration not stated)	nt	0	-7
CCCCOC(=O)CSc1nnc(N)s1	-11	nt	nt
CCCCCSc1nnc(N)s1	nt	nt	32*
C[C@@H](O)C#Cc1ccc([C@@H]2[C@H](CO)N3CCCCN(C(=O)c4ccncc4)C[C@@H]23)cc1	-6	1	8
CCn1c(CSc2nc(C)cc(C)n2)nnc1SCC(=O)Nc1nc(-c2ccccc2)cs1	117*	nt	nt
SMILES	C2C12 statin	E-sel inducer	DENV2 CPE
COc1ccc2c(=O)cc(-c3ccncc3)oc2c1OC	4	0	33*
C[C@H]1CN([C@@H](C)CO)C(=O)Cc2cc(NC(=O)Cc3cn(C)c4ccccc34)ccc2O[C@@H]1CN(C)Cc1ccc(-c2ccccc2)cc1	60	2	0
CN(C(=O)CSc1nncn1-c1ccccc1)C1CCS(=O)(=O)C1 (configuration not stated)	12	0	3
C=CC[C@@H](CC(=O)N[C@@H](CO)Cc1ccccc1)C(=O)N[C@H](COC(=O)[C@@H](CC=C)CC(=O)OC(C)(C)C)Cc1ccccc1	1	0	-9
COc1ccc(S(=O)(=O)N(C)C[C@H]2Oc3ccc(NC(=O)c4ccncc4)cc3C(=O)N([C@H](C)CO)C[C@H]2C)cc1	-19	28*	-1
Cc1cc(C(=O)COC(=O)CN=C2NS(=O)(=O)c3ccccc32)c(C)n1CCc1ccc(Cl)cc1	112*	nt	17
CC(C)CC(C(=O)Nc1oc(-c2ccco2)c(-c2ccco2)c1C#N)N1C(=O)c2ccccc2C1=O (configuration not stated)	117*	nt	nt
COc1ccc2c3c([nH]c2c1)[C@H](CO)N(C)CC31CN(S(=O)(=O)c2ccc(C)cc2)C1	nt	-1	1
COc1cccc(C(=O)NNC(=O)c2ccccc2)c1	-6	0	-2
CNC[C@H]1OCCCC[C@H](C)Oc2ccc(N(C)C)cc2C(=O)N([C@@H](C)CO)C[C@@H]1C	18	0	3
